According to ChEMBL document CHEMBL1147803, “2,5-Disubstituted pyrrolidine carboxylates as potent, orally active sphingosine-1-phosphate (S1P) receptor agonists” (Bioorg Med Chem Lett, 2006):
The source made the active and inactive calls. No cut-off for these calls is given here.

Key:
[1] = biological target: T1, Sphingosine 1-phosphate receptor 3 (Homo sapiens, UniProt Q99500); experiment: Activity at S1P3 receptor by [35S]GTP-gammaS binding assay; assay type: functional; details: filed as agonist
T1 sequence (Q99500 whole entry): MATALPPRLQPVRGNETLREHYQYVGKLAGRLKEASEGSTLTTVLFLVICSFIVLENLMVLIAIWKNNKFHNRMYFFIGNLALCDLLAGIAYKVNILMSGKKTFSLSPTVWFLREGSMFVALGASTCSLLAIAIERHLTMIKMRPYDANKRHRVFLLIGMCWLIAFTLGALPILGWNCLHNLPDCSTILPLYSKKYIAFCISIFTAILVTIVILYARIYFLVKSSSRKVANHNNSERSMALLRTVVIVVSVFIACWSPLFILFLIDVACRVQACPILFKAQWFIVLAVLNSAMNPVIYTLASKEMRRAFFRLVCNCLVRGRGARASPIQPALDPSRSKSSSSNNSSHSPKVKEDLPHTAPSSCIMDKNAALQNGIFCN

[2] = biological target: T2, Sphingosine 1-phosphate receptor 5 (Homo sapiens, UniProt Q9H228); experiment: Displacement of [33P]S1P from S1P5 expressed in CHO cells; assay type: cell-based
T2 sequence (Q9H228 whole entry): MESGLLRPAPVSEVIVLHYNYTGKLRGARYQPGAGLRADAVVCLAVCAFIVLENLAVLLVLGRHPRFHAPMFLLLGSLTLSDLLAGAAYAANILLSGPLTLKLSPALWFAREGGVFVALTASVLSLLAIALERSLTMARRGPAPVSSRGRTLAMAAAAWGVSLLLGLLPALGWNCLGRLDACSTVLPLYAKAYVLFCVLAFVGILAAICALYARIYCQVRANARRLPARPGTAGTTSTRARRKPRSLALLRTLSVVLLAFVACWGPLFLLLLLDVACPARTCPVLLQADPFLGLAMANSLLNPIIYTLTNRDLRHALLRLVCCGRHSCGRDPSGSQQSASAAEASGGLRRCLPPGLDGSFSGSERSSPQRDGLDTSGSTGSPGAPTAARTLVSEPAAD
Procedure, shortened: (§1)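 Competitive radioligand binding with [33P]S1P on membranes from CHO cells expressing each of the five S1P receptor subtypes (S1P1–5).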

[3] = biological target: T3, Sphingosine 1-phosphate receptor 4 (Homo sapiens, UniProt O95977); experiment: Displacement of [33P]S1P from S1P4 expressed in CHO cells; assay type: cell-based; procedure, shortened: as §1
T3 sequence (O95977 whole entry): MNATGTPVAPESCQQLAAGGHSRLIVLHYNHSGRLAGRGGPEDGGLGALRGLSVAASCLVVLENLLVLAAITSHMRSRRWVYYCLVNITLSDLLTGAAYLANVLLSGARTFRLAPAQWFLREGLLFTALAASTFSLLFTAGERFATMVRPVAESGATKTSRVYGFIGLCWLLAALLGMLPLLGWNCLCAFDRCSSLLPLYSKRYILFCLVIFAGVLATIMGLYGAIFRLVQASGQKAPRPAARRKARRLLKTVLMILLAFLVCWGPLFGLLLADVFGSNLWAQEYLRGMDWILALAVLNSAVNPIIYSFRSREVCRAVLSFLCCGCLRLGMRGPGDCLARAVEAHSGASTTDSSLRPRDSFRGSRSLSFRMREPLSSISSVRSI

[4] = biological target: T4, Sphingosine 1-phosphate receptor 1 (Homo sapiens, UniProt P21453); experiment: Displacement of [33P]S1P from S1P1 expressed in CHO cells; assay type: cell-based; procedure, shortened: as §1
T4 sequence (P21453 whole entry): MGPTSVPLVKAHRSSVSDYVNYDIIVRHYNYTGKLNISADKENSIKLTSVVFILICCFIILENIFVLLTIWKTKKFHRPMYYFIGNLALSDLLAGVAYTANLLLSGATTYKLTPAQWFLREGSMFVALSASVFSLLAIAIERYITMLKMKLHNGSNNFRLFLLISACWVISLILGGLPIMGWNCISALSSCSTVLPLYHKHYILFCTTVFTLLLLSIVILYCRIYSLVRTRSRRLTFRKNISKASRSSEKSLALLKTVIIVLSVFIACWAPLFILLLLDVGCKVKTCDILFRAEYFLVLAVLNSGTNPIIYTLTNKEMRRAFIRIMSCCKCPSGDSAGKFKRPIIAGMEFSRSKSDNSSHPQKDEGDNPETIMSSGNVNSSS

[5] = biological target: T2, Sphingosine 1-phosphate receptor 5; experiment: Activity at S1P5 receptor by [35S]GTP-gammaS binding assay; assay type: functional; details: filed as agonist
[6] = biological target: T4, Sphingosine 1-phosphate receptor 1; experiment: Activity at S1P1 receptor by [35S]GTP-gammaS binding assay; assay type: functional; details: filed as agonist
[7] = biological target: T1, Sphingosine 1-phosphate receptor 3; experiment: Displacement of [33P]S1P from S1P3 expressed in CHO cells; assay type: cell-based; procedure, shortened: as §1
[8] = biological target: Sphingosine 1-phosphate receptor 2 (Homo sapiens, UniProt O95136); experiment: Displacement of [33P]S1P from S1P2 expressed in CHO cells; assay type: cell-based; procedure, shortened: as §1
Chain of Sphingosine 1-phosphate receptor 2 (O95136 whole entry): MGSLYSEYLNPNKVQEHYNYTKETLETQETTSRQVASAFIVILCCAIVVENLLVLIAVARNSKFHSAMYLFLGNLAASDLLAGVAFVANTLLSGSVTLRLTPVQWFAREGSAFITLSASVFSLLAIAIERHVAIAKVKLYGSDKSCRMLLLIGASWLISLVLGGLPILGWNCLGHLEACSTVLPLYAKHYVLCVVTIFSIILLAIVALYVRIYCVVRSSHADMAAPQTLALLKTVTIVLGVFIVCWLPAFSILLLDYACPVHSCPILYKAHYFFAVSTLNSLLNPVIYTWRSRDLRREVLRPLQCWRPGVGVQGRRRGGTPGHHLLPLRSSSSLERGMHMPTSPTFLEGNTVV

[9] = Bioavailability in Sprague-Dawley rat at 1 mg/kg, iv and 2 mg/kg, po; assay type: ADME, organism-based; details: in vivo
Mus musculus [10] = experiment: Lowering of peripheral blood lymphocytes in mouse at 10 mg/kg; assay type: functional, organism-based; design: dose 10 mg/kg
Procedure, shortened: (§2)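 Mice were dosed orally, and circulating peripheral blood lymphocytes were counted 3 h after administration.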

[11] = Volume of distribution in Sprague-Dawley rat at 1 mg/kg, iv or 2 mg/kg, po; assay type: ADME, organism-based; details: in vivo, read-out: Vdss
[12] = Half life in Sprague-Dawley rat at 1 mg/kg, iv or 2 mg/kg, po; assay type: ADME, organism-based; details: in vivo
[13] = Plasma clearance in Sprague-Dawley rat at 1 mg/kg, iv or 2 mg/kg, po; assay type: ADME, organism-based
Mus musculus [14] = organism: Mus musculus; experiment: Lowering of peripheral blood lymphocytes in mouse; assay type: functional; procedure, shortened: as §2

Structure (SMILES)	Activity [1]	IC50 [2] [nM]	IC50 [3] [nM]	IC50 [4] [nM]	Activity [5]	Activity [6]	IC50 [7] [nM]	IC50 [8] [nM]	IC50 ([8]; cho) [nM]	bioavailability [9] [%]	Vd [11] [L/kg]	half-life [12] [h]	clearance [13] [mL/min/kg]	Activity (Mus musculus [10])	ED50 (Mus musculus [14]) [mg/kg]
O=C(O)C[C@@H]1CC[C@H](c2ccc(-c3noc(-c4ccc([C@@H]5CCC(F)(F)C5)cc4)n3)cc2)N1 (racemic) [listing 1 of 2 here]	–	13	570	1.2	–	–	2500	–	> 10000	–	–	–	–	–	–
O=C(O)C[C@@H]1CC[C@H](c2ccc(-c3noc(-c4ccc([C@H]5CCC(F)(F)C5)cc4)n3)cc2)N1 (racemic)	Agonist	16	720	0.8	Agonist	Agonist	2200	> 10000	–	–	–	–	–	–	–
O=C(O)C[C@@H]1CC[C@H](c2ccc(-c3noc(-c4ccc(C5CCCCC5)cc4)n3)cc2)N1 (racemic)	Agonist	20	350	0.7	Agonist	Agonist	1700	> 10000	–	–	–	–	–	–	–
O=C(O)C[C@@H]1CC[C@H](c2ccc(-c3noc(-c4ccc(C5CCCC5)cc4F)n3)cc2)N1 (racemic)	Agonist	60	1400	2.7	Agonist	Agonist	> 10000	> 10000	–	–	–	–	–	–	–
O=C(O)C[C@@H]1CC[C@H](c2ccc(-c3noc(-c4ccc(C5CCCC5)c(F)c4)n3)cc2)N1 (racemic)	Agonist	30	2100	2	Agonist	Agonist	7600	> 10000	–	–	–	–	–	–	–
O=C(O)C[C@@H]1CC[C@H](c2ccc(-c3noc(-c4ccc([C@@H]5CCC(F)(F)C5)cc4)n3)cc2)N1 (racemic) [listing 2 of 2 here]	Agonist	–	–	–	Agonist	Agonist	–	–	–	–	–	–	–	–	–
O=C(O)C[C@@H]1CC[C@H](c2ccc(-c3noc(-c4ccc([C@@H]5CCC(F)(F)C5)cc4)n3)cc2)N1 (stereo in doubt; form 1) [listing 1 of 2 here]	–	19	1500	2.9	–	–	7800	–	> 10000	–	–	–	–	–	–
O=C(O)C[C@@H]1CC[C@H](c2ccc(-c3noc(-c4ccc([C@@H]5CCC(F)(F)C5)cc4)n3)cc2)N1 (stereo in doubt; form 1) [listing 2 of 2 here]	Agonist	–	–	–	Agonist	Agonist	–	–	–	–	–	–	–	–	–
O=C(O)C[C@@H]1CC[C@H](c2ccc(-c3noc(-c4ccc([C@@H]5CCC(F)(F)C5)cc4)n3)cc2)N1 (stereo in doubt; form 2) [listing 1 of 2 here]	–	15	720	0.64	–	–	3800	> 10000	–	48	2.3	2.2	9.7	–	0.3

More lines, main results first:

Activity [1]	IC50 [2] [nM]	IC50 [3] [nM]	IC50 [4] [nM]	Activity [5]	Activity [6]	IC50 [7] [nM]	IC50 [8] [nM]	IC50 ([8]; cho) [nM]	bioavailability [9] [%]	Vd [11] [L/kg]	half-life [12] [h]	clearance [13] [mL/min/kg]	Structure (SMILES)	Activity (Mus musculus [10])	ED50 (Mus musculus [14]) [mg/kg]
Agonist	1280	1000	75	Agonist	Agonist	> 10000	> 10000	–	–	–	–	–	CC(C)Cc1ccc(-c2nc(-c3ccc([C@H]4CC[C@@H](C(=O)O)N4)cc3)no2)cc1 (racemic)	–	–
Agonist	200	1000	3.3	Agonist	Agonist	> 10000	> 10000	–	48	2.9	4.1	6.6	CC(C)Cc1ccc(-c2nc(-c3ccc([C@H]4CC[C@@H](CC(=O)O)N4)cc3)no2)cc1 (racemic)	Active	–
Agonist	80	630	5.7	Agonist	Agonist	6700	> 10000	–	–	–	–	–	CC(C)Cc1ccc(-c2nc(-c3ccc([C@@H]4CC[C@@H](CCC(=O)O)N4)cc3)no2)cc1 (racemic)	–	–
Agonist	100	700	8	Agonist	Agonist	> 10000	> 10000	–	40	3	3.5	8.4	CC(C)Cc1ccc(-c2nc(-c3ccc([C@@H]4CC[C@@H](CC(=O)O)N4)cc3)no2)cc1 (racemic)	Active	–
Agonist	30	540	4.5	Agonist	Agonist	> 10000	> 10000	–	–	–	–	–	CC(C)Cc1ccc(-c2nc(-c3ccc([C@H]4CC[C@@H](CCC(=O)O)N4)cc3)no2)cc1 (racemic)	–	–
Agonist	180	300	17	Agonist	Agonist	10000	> 10000	–	–	–	–	–	CC(C)Cc1ccc(-c2nc(-c3ccc([C@@H]4CC[C@@H](C(=O)O)N4)cc3)no2)cc1 (racemic)	–	–
Agonist	–	–	–	Agonist	Agonist	–	–	–	–	–	–	–	O=C(O)C[C@@H]1CC[C@H](c2ccc(-c3noc(-c4ccc([C@@H]5CCC(F)(F)C5)cc4)n3)cc2)N1 (stereo in doubt; form 2) [listing 2 of 2 here]	–	–
